In ChEMBL document CHEMBL2010791, “3-Phenyl-5-isothiazole carboxamides with potent mGluR1 antagonist activity” (Bioorg Med Chem Lett, 2012):
pIC50: −log10 of the molar value. The source made the active and inactive calls. The rule behind the calls is not given here.

What was measured:
[1] = molecular target: Metabotropic glutamate receptor 1 (Homo sapiens, UniProt Q13255); experiment: Allosteric antagonist activity at human recombinant mGluR1 expressed in AV12 cells assessed as intracellular calcium concentration using Fluo-3 dye by FLIPR assay; assay type: functional, cell-based
Sequence of Metabotropic glutamate receptor 1 (Homo sapiens, UniProt Q13255) (Q13255 whole entry): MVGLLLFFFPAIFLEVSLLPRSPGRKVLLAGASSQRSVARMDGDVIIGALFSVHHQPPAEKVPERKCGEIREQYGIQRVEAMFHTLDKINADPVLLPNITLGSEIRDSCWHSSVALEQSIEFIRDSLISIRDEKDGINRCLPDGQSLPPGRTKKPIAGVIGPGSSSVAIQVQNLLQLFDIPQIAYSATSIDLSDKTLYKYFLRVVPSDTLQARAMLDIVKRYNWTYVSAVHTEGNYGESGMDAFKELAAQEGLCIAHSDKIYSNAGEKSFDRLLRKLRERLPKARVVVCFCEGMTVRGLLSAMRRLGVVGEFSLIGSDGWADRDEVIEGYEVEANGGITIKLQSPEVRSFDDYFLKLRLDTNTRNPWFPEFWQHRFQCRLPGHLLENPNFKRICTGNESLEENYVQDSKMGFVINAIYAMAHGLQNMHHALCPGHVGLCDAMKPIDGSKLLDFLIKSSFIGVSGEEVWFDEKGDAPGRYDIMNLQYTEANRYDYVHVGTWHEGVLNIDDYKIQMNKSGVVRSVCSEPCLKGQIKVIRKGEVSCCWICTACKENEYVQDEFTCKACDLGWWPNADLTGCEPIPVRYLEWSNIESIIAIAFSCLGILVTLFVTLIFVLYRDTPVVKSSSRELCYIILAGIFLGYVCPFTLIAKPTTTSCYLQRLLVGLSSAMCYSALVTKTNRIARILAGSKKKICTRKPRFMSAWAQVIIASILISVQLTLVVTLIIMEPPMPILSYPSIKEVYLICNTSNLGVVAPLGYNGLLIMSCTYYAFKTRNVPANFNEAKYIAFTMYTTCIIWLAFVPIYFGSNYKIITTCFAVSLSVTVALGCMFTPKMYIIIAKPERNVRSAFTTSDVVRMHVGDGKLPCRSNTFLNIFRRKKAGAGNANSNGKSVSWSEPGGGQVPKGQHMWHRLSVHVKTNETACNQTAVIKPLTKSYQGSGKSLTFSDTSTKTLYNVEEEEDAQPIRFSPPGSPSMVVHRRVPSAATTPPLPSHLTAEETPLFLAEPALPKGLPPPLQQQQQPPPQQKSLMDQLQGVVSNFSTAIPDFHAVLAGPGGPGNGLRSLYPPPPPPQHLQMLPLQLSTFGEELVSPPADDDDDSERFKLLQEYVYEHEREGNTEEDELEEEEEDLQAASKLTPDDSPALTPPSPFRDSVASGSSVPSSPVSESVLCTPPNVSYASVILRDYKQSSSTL
In short: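 Intracellular calcium read with Fluo-3 on a 96-channel FLIPR; peak fluorescence to glutamate at its EC90 with and without compound. Inhibition expressed as percent of assay window (EC90 glutamate response minus buffer); IC50 from 4-parameter logistic fit.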

[2] = molecular target: Metabotropic glutamate receptor 5 (Homo sapiens, UniProt P41594); experiment: Antagonist activity at human mGluR5; assay type: functional
Sequence of Metabotropic glutamate receptor 5 (P41594 whole entry): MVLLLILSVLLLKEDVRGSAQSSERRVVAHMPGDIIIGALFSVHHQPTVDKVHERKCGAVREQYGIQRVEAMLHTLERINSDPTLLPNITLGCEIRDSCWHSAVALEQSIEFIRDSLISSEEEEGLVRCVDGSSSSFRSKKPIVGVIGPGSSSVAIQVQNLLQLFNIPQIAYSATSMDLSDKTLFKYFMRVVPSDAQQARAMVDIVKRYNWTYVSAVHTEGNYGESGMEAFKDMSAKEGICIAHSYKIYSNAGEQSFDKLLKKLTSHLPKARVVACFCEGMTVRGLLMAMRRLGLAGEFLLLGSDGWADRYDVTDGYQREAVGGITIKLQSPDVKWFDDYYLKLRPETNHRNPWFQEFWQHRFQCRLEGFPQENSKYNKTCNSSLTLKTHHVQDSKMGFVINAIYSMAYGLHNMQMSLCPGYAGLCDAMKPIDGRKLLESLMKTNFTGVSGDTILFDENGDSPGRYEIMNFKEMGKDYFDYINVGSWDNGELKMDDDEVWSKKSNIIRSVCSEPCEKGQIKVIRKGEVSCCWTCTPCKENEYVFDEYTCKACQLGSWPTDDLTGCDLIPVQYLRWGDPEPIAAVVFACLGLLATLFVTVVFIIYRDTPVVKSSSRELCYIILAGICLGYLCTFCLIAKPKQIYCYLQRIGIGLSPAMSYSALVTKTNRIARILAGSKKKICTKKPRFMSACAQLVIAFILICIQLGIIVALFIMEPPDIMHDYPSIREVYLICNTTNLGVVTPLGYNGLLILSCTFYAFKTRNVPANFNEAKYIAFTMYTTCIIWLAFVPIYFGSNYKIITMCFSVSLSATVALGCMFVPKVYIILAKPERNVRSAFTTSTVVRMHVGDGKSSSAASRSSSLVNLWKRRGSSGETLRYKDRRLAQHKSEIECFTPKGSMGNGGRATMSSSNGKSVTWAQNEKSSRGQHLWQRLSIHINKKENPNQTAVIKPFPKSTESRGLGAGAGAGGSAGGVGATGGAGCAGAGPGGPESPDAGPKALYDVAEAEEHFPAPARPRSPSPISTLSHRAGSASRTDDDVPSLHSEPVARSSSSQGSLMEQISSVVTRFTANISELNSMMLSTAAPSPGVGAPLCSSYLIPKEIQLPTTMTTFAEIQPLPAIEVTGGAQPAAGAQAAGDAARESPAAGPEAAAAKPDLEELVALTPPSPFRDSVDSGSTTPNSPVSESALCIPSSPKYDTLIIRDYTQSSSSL

Rattus norvegicus [3] = experiment: Analgesic activity in po dosed fasted Harlan Sprague-Dawley rat assessed as inhibition of formalin-induced paw-licking behaviour in late phase administered 1 hr before formalin challenge measured after 11 to 40 mins; assay type: functional
In short: (§1)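 Fasted male Sprague Dawley rats dosed orally (1, 3, 10, 30, 60 mg/kg, n = 8 per group) 1 h before intraplantar injection of 50 µl 5% formalin into right hindpaw. Paw-licking events counted 0–5 min (early) and 11–40 min (late); compared with vehicle, p<0.05.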

[4] = molecular target: Metabotropic glutamate receptor 7 (Homo sapiens) (UniProt Q14831); experiment: Antagonist activity at mGluR7; assay type: functional
[5] = molecular target: Metabotropic glutamate receptor 3 (Homo sapiens) (UniProt Q14832); experiment: Antagonist activity at mGluR3; assay type: functional
Rattus norvegicus [6] = experiment: Analgesic activity in fasted Harlan Sprague-Dawley rat assessed as inhibition of formalin-induced paw-licking behaviour in late phase at 3 to 60 mg/kg, po administered 1 hr before formalin challenge measured after 11 to 40 mins; assay type: functional, organism-based; in short: as §1
[7] = molecular target: Metabotropic glutamate receptor 8 (Homo sapiens) (UniProt O00222); experiment: Antagonist activity at mGluR8; assay type: functional
Sequence of Metabotropic glutamate receptor 8 (Homo sapiens) (O00222 whole entry): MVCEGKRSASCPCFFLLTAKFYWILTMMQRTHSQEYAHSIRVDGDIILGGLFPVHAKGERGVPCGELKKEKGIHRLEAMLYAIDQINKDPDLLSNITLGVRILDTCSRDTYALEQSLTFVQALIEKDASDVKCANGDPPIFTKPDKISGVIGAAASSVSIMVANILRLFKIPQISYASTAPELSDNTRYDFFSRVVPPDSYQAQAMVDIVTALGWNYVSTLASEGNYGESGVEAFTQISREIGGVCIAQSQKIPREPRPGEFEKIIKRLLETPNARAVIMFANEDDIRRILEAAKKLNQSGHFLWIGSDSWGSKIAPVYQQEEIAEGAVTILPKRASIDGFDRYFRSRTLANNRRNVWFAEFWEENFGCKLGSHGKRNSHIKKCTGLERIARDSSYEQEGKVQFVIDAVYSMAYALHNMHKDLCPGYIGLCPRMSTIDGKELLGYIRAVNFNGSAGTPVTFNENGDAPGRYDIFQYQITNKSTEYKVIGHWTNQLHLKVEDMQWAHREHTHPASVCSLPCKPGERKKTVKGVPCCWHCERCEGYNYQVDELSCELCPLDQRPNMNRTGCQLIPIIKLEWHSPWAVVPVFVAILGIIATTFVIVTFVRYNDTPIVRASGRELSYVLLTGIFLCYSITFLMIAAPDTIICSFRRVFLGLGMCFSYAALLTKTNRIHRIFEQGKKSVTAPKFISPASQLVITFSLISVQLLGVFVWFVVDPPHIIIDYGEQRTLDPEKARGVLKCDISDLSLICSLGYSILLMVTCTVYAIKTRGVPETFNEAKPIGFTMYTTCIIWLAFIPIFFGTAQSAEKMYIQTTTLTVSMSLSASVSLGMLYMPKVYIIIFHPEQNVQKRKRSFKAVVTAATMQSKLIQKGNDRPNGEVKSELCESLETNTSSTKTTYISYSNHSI

[8] = molecular target: Metabotropic glutamate receptor 4 (Homo sapiens) (UniProt Q14833); experiment: Antagonist activity at mGluR4; assay type: functional
[9] = Ratio of drug level in brain to plasma in Sprague-Dawley rat; assay type: ADME; conditions: read-out: BPR
In short: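 Rats dosed as in the plasma PK study; brain concentration profiles measured alongside plasma and the brain/plasma ratio taken.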

[10] = Tmax in Sprague-Dawley rat at 10 mg/kg, po; assay type: ADME, organism-based; set-up: dose 10 mg/kg, route oral; conditions: in vivo
In short: (§2)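 Sprague Dawley rats dosed 3 mg/kg IV (solution in 25 mmol/L phosphate buffer pH 3 with 5% solutol HS15 and 5% pharmasolve) and 10 mg/kg orally (suspension in 1% methylcellulose A400 plus 0.1% antifoam); plasma levels measured over 24 h to derive PK parameters.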

[11] = Elimination half life in Sprague-Dawley rat at 10 mg/kg, po; assay type: ADME, organism-based; set-up: dose 10 mg/kg, route oral; conditions: in vivo, read-out: beta t1/2 (converted); in short: as §2
[12] = Elimination half life in Sprague-Dawley rat at 3 mg/kg, iv; assay type: ADME, organism-based; set-up: dose 3 mg/kg, route intravenous; conditions: in vivo, read-out: beta t1/2 (converted); in short: as §2
[13] = Volume of distribution in Sprague-Dawley rat at 3 mg/kg, iv and at 10 mg/kg, po; assay type: ADME, organism-based; conditions: in vivo; in short: as §2
[14] = Oral bioavailability in Sprague-Dawley rat at 10 mg/kg; assay type: ADME, organism-based; conditions: in vivo; in short: as §2
[15] = Clearance in Sprague-Dawley rat at 3 mg/kg, iv and at 10 mg/kg, po; assay type: ADME, organism-based; conditions: in vivo; in short: as §2
Rattus norvegicus [16] = experiment: Ex vivo receptor occupancy of mGluR1 in po dosed fasted Sprague-Dawley rat assessed as ratio of drug level in cerebellum to frontal cortex after 20 mins; assay type: functional
In short: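 Fasted Sprague Dawley rats dosed orally (0.3–60 mg/kg; vehicle 1% methyl cellulose), then 1 h later given a 30 µg/kg IV bolus of a competing mGluR1 antagonist tracer. Killed 20 min later; cerebellum and frontal cortex levels measured by mass spectrometry. Occupancy by ratio method (cerebellum normalized to cortex), n = 4 per dose (n = 3 at 10 mg/kg).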

Rattus norvegicus [17] = experiment: Toxicity in fasted Sprague-Dawley rat assessed as deffects in motor impairment at 60 mg/kg, po measured up to 4 hrs by rotorod test; assay type: organism-based; set-up: dose 60 mg/kg, route oral; conditions: in vivo
In short: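 Fasted male Sprague Dawley rats given 60 mg/kg orally or vehicle (n = 8 per group); time on rotorod recorded at 1, 2, 3 and 4 h post-dose after training to 40 s baseline.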

[18] = AUC (0 to 24 hrs) in Sprague-Dawley rat at 10 mg/kg, po; assay type: ADME, organism-based; set-up: time < 24 hr, dose 10 mg/kg, route oral; conditions: plasma; in short: as §2
[19] = molecular target: Metabotropic glutamate receptor 1 (Rattus norvegicus, UniProt P23385); experiment: Antagonist activity at rat mGluR1; assay type: functional
Sequence of Metabotropic glutamate receptor 1 (Rattus norvegicus, UniProt P23385) (P23385 whole entry): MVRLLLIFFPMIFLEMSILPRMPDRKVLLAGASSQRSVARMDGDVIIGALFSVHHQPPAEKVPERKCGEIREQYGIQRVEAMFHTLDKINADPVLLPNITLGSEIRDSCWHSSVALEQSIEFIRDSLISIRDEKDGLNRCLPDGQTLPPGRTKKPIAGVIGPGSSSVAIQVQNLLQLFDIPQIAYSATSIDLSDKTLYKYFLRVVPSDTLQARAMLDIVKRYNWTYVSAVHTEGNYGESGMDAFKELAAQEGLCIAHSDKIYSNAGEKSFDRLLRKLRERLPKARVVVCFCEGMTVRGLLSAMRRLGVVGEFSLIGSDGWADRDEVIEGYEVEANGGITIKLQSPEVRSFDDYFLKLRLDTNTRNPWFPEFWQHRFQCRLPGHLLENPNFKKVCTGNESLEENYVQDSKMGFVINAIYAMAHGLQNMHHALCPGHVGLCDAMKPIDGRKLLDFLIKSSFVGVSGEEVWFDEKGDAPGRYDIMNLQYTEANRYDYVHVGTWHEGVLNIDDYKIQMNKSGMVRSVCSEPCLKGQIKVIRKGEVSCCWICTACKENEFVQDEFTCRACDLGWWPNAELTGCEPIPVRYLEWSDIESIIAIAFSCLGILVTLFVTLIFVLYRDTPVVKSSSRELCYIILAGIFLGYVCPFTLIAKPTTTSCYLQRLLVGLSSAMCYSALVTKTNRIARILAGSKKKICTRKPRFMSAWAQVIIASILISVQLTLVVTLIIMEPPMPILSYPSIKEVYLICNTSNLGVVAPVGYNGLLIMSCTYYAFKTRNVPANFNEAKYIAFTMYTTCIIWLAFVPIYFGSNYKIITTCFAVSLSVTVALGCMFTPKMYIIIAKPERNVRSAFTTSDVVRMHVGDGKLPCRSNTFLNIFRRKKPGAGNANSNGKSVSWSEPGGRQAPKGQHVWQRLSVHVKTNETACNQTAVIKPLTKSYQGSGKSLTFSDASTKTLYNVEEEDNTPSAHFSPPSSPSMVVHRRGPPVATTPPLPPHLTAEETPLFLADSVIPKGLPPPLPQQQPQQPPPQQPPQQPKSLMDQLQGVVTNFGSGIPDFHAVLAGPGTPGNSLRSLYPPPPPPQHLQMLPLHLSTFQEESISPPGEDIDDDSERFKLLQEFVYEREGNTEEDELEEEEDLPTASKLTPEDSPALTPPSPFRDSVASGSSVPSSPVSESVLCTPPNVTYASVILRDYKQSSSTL

[20] = Cmax in Sprague-Dawley rat at 10 mg/kg, po; assay type: ADME, organism-based; set-up: dose 10 mg/kg, route oral; conditions: in vivo; in short: as §2

SMILES | pIC50 [1] | pIC50 [2] | other results
CCOc1ccc(-c2nsc(NC(=O)[C@@H]3C[C@H]3C)c2C)cc1 | 7.04 | 7.72 | –
COc1ccc(-c2nsc(NC(=O)[C@H]3C[C@@H]3C)c2C)cc1 | 6.96 | – | –
Cc1c(-c2ccc(C(C)(F)F)cc2)nsc1NC(=O)[C@@H]1C[C@H]1C | 7.17 | < 4.90 | –
COc1ccc(-c2nsc(NC(=O)[C@@H]3C[C@H]3C)c2C)cc1 [listing 1 of 2 here] | – | – | Activity (Rattus norvegicus [3]): Dose-dependent effect; Activity [4]: inactive; Activity [5]: inactive; Activity (Rattus norvegicus [6]): Active; Activity [7]: inactive; Activity [8]: inactive
Cc1c(-c2ccc(O)cc2)nsc1NC(=O)[C@@H]1C[C@H]1C | 6.86 | < 4.90 | –
Cc1c(-c2ccc(F)cc2)nsc1NC(=O)[C@@H]1C[C@H]1C | 7.00 | < 4.90 | –

More lines, main results first:

pIC50 [1] | pIC50 [2] | SMILES | other results
7.41 | 5.18 | Cc1c(-c2ccc(Cl)c(Cl)c2)nsc1NC(=O)[C@@H]1C[C@H]1C | –
7.49 | – | COc1ccc(-c2nsc(NC(=O)[C@@H]3C[C@H]3C)c2C)cc1 (racemic) | –
8.05 | 5.91 | Cc1c(-c2ccc(Cl)cc2)nsc1NC(=O)[C@@H]1C[C@H]1C | –
8.15 | 6.14 | Cc1c(-c2ccc(Br)cc2)nsc1NC(=O)[C@@H]1C[C@H]1C | –
7.19 | < 4.90 | Cc1c(-c2ccccc2)nsc1NC(=O)[C@@H]1C[C@H]1C | –
8.15 | 6.80 | COc1ccc(-c2nsc(NC(=O)[C@@H]3C[C@H]3C)c2C)cc1F | –
8.05 | 6.80 | COc1ccc(-c2nsc(NC(=O)[C@@H]3C[C@H]3C)c2C)cc1 [listing 2 of 2 here] | ED50 (Rattus norvegicus [3]): 7 mg/kg; Kp [9]: 0.2; Tmax [10]: 1 h; half-life [11]: 1.24 h; half-life [12]: 0.41 h; Vd [13]: 1.27 L/kg; bioavailability [14]: 55.5%; clearance [15]: 35.9 mL/min/kg; ED50 (Rattus norvegicus [16]): 3.7 mg/kg; Activity (Rattus norvegicus [17]): Non-toxic; AUC(0-t) at 24 h [18]: 3240 ng·h/mL; pIC50 [19]: 9.05; Cmax [20]: 1050 ng/mL
